Drawing on ChEMBL document CHEMBL1122761, “Beta 1-selective adrenoceptor antagonists. 3. 4-Azolyl-linked phenoxypropanolamines” (J Med Chem, 1984), this text covers ED50, ED30 and pKa for 26 molecules.

SMILES strings stand for the structures. Some results are limits rather than exact numbers.

The target in data set [1] is Beta-2 adrenergic receptor (Rattus norvegicus) (UniProt P10608). Kind of data set: Beta-2 adrenergic receptor antagonism in rats anesthetized with pentobarbitone sodium (75 mg/kg ip).
Beta-2 adrenergic receptor (Rattus norvegicus), sequence (P10608 whole entry, looked up): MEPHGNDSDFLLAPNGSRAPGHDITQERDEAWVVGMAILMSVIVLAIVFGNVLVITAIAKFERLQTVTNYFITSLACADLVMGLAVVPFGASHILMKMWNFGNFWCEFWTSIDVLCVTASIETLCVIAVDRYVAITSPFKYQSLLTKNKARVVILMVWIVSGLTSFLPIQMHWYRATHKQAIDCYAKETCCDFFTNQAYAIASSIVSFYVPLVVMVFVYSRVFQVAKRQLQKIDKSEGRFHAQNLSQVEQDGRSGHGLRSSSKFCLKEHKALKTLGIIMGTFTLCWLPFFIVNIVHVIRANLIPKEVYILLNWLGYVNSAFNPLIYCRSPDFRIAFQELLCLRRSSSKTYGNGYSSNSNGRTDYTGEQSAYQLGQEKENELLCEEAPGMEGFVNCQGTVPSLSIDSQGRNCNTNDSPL
For data set [2], the target named is Beta-1 adrenergic receptor (Rattus norvegicus) (UniProt P18090). Kind of data set: Inhibition of isoprenaline induced tachycardia in anaesthetised rats. It counts as functional. An outline of the steps: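 Pentobarbitone-anesthetized rats (75 mg/kg ip), bilaterally vagotomized, tracheal cannula. Isoprenaline given via right femoral vein; carotid blood pressure and tachograph heart rate recorded. Test compound injected 5 min after isoprenaline, cumulative doses up to 2 mg/kg. ED50 (50% reduction of control isoprenaline response) with 95% confidence limits by linear regression of log dose-response.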
Beta-1 adrenergic receptor (Rattus norvegicus), sequence (P18090 whole entry, looked up): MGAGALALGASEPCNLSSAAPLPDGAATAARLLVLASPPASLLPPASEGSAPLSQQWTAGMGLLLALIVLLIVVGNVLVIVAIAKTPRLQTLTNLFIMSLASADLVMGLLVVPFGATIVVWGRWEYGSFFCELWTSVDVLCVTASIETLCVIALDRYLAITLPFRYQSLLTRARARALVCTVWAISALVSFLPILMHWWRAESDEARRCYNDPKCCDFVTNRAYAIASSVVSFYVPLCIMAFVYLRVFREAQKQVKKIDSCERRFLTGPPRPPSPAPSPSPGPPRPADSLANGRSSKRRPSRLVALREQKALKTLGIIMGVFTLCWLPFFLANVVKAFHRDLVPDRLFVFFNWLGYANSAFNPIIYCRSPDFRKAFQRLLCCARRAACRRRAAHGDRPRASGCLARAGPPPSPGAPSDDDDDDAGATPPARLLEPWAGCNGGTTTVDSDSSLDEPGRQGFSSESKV

Data set [3] addresses Adrenergic receptor beta (Rattus norvegicus) (UniProt P18090+P10608+P26255). Kind of data set: Beta agonist activity against heart rate in rats. It counts as functional, tissue-based. An outline of the steps: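 Rats anesthetized with pentobarbitone sodium (75 mg/kg ip) and reserpinized 20-24 h earlier (5 mg/kg ip). Single iv doses into tail vein, up to 20 animals. Blood pressure and heart rate recorded; ED30 = dose giving 30 beats/min heart-rate rise, with 95% confidence limits from log dose-response linear regression.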

The target in data set [4] is Beta-2 adrenergic receptor (Rattus norvegicus) (UniProt P10608). Kind of data set: Inhibition of isoprenaline induced […] response in anaesthetised rats.
A short description of data set [5]: Acid dissociation constant was determined. It counts as ADME.

By ED50 is commonly meant the dose that gives a 50% effect, or the effect in half of the subjects. Low readings indicate greater potency, high ones weaker potency. For `CC(C)NCC(O)COc1ccc(OCCn2cnc3ccccc32)cc1` (centres undefined), the ED50 is above 2 mg/kg in data set [1] and 0.687 mg/kg in data set [2]. The ED30 in data set [3] is above 1 mg/kg.
With `CC(C)NCC(O)COc1ccc(OCCn2ncc3ccccc32)cc1` (centres undefined), the median effective dose (ED50) in data set [1] was above 2 mg/kg; in data set [2] it was 0.263 mg/kg. The ED30 in data set [3] was above 1 mg/kg.
The pKa is the pH at which an ionisable group is half protonated. A higher pKa goes with a weaker acid or stronger base. In the case of `CC(C)NCC(O)COc1ccc(OCn2nccn2)cc1` (centres undefined), the 50% effective dose (ED50) in data set [4] is above 2 mg/kg; in data set [2], 0.011 mg/kg. Also, the pKa in data set [5] is below 1. For the same molecule, the ED30 in data set [3] stood at 0.019 mg/kg.
As to `CC(C)NCC(O)COc1ccc(CCCn2cccn2)cc1` (centres undefined), the ED50 was above 2 mg/kg in data set [1] and 0.783 mg/kg in data set [2]. Also, in data set [3], the ED30 was above 1 mg/kg.
For `CC(C)NCC(O)COc1ccc(OCn2cc(Cl)cn2)cc1` (centres undefined), the ED50 in data set [4] is 2.43 mg/kg; in data set [2] it was 0.004 mg/kg. In data set [5], this molecule displayed a pKa below 0.6. The molecule further returned an ED30 in data set [3] of 0.007 mg/kg.
For the molecule `CC(C)(C)NCC(O)COc1ccc(OCCn2cccn2)cc1` (centres undefined), the results for the ED50 in data set [1] and in data set [2] were 1.04 mg/kg and 0.067 mg/kg, respectively. The same molecule registered an ED30 in data set [3] of 0.154 mg/kg.
As for `CC(C)NCC(O)COc1ccc(OCCn2ccnc2)cc1` (centres undefined), the ED50 in data set [1] is above 2 mg/kg; in data set [2], 0.97 mg/kg. Besides, the ED30 in data set [3] was above 1 mg/kg.
Take `CC(C)NCC(O)COc1ccc(OCCn2nnc3ccccc32)cc1` (centres undefined): the ED50 in data set [1] is above 2 mg/kg; in data set [2], 1.27 mg/kg. Moreover, in data set [3], the ED30 was above 1 mg/kg.
`CC(C)NCC(O)COc1ccc(OCCn2cncn2)cc1` (centres undefined): the ED50 in data set [1] is above 2 mg/kg; in data set [2] it was 0.17 mg/kg. Also, the pKa in data set [5] stood at 3.2. In data set [3], this molecule gave an ED30 above 1 mg/kg.
As to `CC(C)NCC(O)COc1ccc(OCCn2nc3c(n2)CCCC3)cc1` (centres undefined), the ED50 in data set [1] was above 2 mg/kg; in data set [2], 0.057 mg/kg. In data set [3], the ED30 is above 1 mg/kg.
In the case of `CC(C)NCC(O)COc1ccc(Cn2cccn2)cc1` (centres undefined), the ED50 is above 2 mg/kg in data set [1] and 0.598 mg/kg in data set [2]. This molecule displayed an ED30 in data set [3] above 1 mg/kg.
Consider `CC(C)NCC(O)COc1ccc(CCn2cncn2)cc1` (centres undefined), for which the ED50 is above 2 mg/kg in data set [1] and 0.233 mg/kg in data set [2]. The pKa in data set [5] was 3.2. The molecule further yielded an ED30 in data set [3] above 1 mg/kg.
As for `CC(C)NCC(O)COc1ccc(OCCn2cc(-c3ccccc3)cn2)cc1` (centres undefined), the ED50 in data set [1] is above 2 mg/kg; in data set [2] it was 0.16 mg/kg. For the same molecule, in data set [3], the ED30 is above 1 mg/kg.
For the molecule `CC(C)NCC(O)COc1ccc(OCn2ccnn2)cc1` (centres undefined), the figures for the ED50 in data set [4] and in data set [2] were above 2 mg/kg and 0.04 mg/kg, respectively. The same molecule yielded a pKa in data set [5] of 1.25. For the same molecule, the ED30 in data set [3] came out at 0.05 mg/kg.
`CC(C)NCC(O)COc1ccc(OCCn2nc3ccccc3n2)cc1` (centres undefined): the ED50 in data set [1] amounted to 0.988 mg/kg; in data set [2] it was 0.05 mg/kg. For the same molecule, in data set [3], the ED30 was above 1 mg/kg.
Consider `CC(C)NCC(O)COc1ccc(Cn2ccnc2)cc1` (centres undefined), for which the ED50 is above 1 mg/kg in data set [1] and 0.62 mg/kg in data set [2]. Besides, in data set [5], the pKa came out at 7.2. Besides, in data set [3], the ED30 is above 1 mg/kg.
`CC(C)NCC(O)COc1ccc(OCCn2cc(Cl)cn2)cc1` (centres undefined): the median effective dose (ED50) is 0.523 mg/kg in data set [1] and 0.024 mg/kg in data set [2]. In data set [5], this molecule registered a pKa below 0.6. Also, in data set [3], the ED30 is 0.194 mg/kg.
Regarding `CC(C)NCC(O)COc1ccc(OCCCn2cncn2)cc1` (centres undefined), the ED50 in data set [1] was above 2 mg/kg; in data set [2], 0.68 mg/kg. Also, in data set [3], the ED30 is above 1 mg/kg.
`CC(C)NCC(O)COc1ccc(CCn2cccn2)cc1` (centres undefined): the ED50 in data set [1] was above 2 mg/kg; in data set [2], 0.209 mg/kg. This molecule returned a pKa in data set [5] of 2. In data set [3], this molecule came in with an ED30 above 1 mg/kg.
In the case of `CC(C)NCC(O)COc1ccc(SCn2cccn2)cc1` (centres undefined), the ED50 was above 2 mg/kg in data set [1] and 0.327 mg/kg in data set [2]. This molecule registered an ED30 in data set [3] above 1 mg/kg.
The corresponding values for `CC(C)NCC(O)COc1ccc(SCCn2cccn2)cc1` (centres undefined) are above 2 mg/kg, 0.128 mg/kg and above 1 mg/kg.
Take `CC(C)NCC(O)COc1ccc(OCCn2cccn2)cc1` (centres undefined): the results for the ED50 in data set [1] and in data set [2] were above 2 mg/kg and 0.05 mg/kg, respectively. Besides, the pKa in data set [5] was 2. Also, the ED30 in data set [3] is above 1 mg/kg.
The corresponding values for `CC(C)NCC(O)COc1ccc(OCCn2nccn2)cc1` (centres undefined) are above 2 mg/kg, 0.014 mg/kg, below 1 and 0.014 mg/kg.
In the case of `CC(C)NCC(O)COc1ccc(OCn2cccn2)cc1` (centres undefined), the ED50 in data set [4] was above 2 mg/kg; in data set [2], 0.028 mg/kg. This molecule also displayed a pKa in data set [5] of 2. Moreover, in data set [3], the ED30 was above 1 mg/kg.
In the case of `CC(C)NCC(O)COc1ccc(CCn2ccnc2)cc1` (centres undefined), the ED50 in data set [1] is above 1 mg/kg; in data set [2] it was 0.186 mg/kg. This molecule came in with an ED30 in data set [3] above 1 mg/kg.
For `CC(C)NCC(O)COc1ccc(OCCCn2cccn2)cc1` (centres undefined), the ED50 in data set [1] is above 2 mg/kg; in data set [2], 0.334 mg/kg. In data set [3], this molecule yielded an ED30 above 1 mg/kg.
